Laboratory results from ChEMBL document CHEMBL3045676, “Anti-tobacco mosaic virus (TMV) Quassinoids from Brucea javanica (L.) Merr” (J Agric Food Chem, 2010).
The source made the active and inactive calls. The calls are words filed in the database; no cut-off is given here.

Legend:
Tobacco mosaic virus [1] = test: Antiviral activity against Tobacco mosaic virus strain U1 (TMV) infected Nicotiana tabacum cv. K326 leaves assessed as decrease in Tobacco mosaic virus coat protein level at 20 uM at 25 degC treated at 6 hr after viral inoculation measured after 48 hr by leaf disk method/western blot analysis; format: functional, organism-based
Outline: (§1)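 N. tabacum cv. K326 leaves (5-6-leaf stage) mechanically inoculated with TMV (32 μg/mL in 0.01 M PBS). After 6 h, 1 cm disks without major veins were cut and floated on compound solution, with DMSO negative control and ningnanmycin positive control, at 25 °C for 48 h. Coat protein was then detected by SDS-PAGE and Western blot with polyclonal anti-TMV antibody and AP-conjugated anti-rabbit IgG using NBT/BCIP; samples run in duplicate.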

Tobacco mosaic virus [2] = test: In vivo antiviral activity against Tobacco mosaic virus strain U1 (TMV) infected left side of Nicotiana glutinosa leaves assessed as decrease in local lesion numbers co-incubated with virus for 30 min before inoculation onto leaves measured at 3-4 days after viral challenge by half-leaf method; format: functional, organism-based
Outline: (§2)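 Half-leaf test on N. glutinosa at the 5-6-leaf stage. Compound was dissolved in DMSO, diluted in water and mixed with TMV (32 μg/mL in 0.01 M PBS) for 30 min, then rubbed onto the left half-leaf; the right half received virus plus DMSO. Local lesions were counted after 3-4 days, with three repetitions. Inhibition % = (C−T)/C×100 using mean lesion counts. IC50 was taken from a 1.25-20 μM series.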

Tobacco mosaic virus [3] = test: In vivo antiviral activity against Tobacco mosaic virus strain U1 (TMV) infected left side of Nicotiana glutinosa leaves assessed as decrease in local lesion numbers at 20 uM co-incubated with virus for 30 min before inoculation onto leaves measured at 3-4 days after viral challenge by half-leaf method; format: functional; outline: as §2
Tobacco mosaic virus [4] = test: In vivo antiviral activity against Tobacco mosaic virus strain U1 (TMV) infected left side of Nicotiana glutinosa leaves assessed as decrease in local lesion numbers at 1.25 uM co-incubated with virus for 30 min before inoculation onto leaves measured at 3-4 days after viral challenge by half-leaf method; format: functional; outline: as §2
Tobacco mosaic virus [5] = test: In vivo antiviral activity against Tobacco mosaic virus strain U1 (TMV) infected left side of Nicotiana glutinosa leaves assessed as decrease in local lesion numbers at 2.5 uM co-incubated with virus for 30 min before inoculation onto leaves measured at 3-4 days after viral challenge by half-leaf method; format: functional; outline: as §2
Tobacco mosaic virus [6] = test: Antiviral activity against Tobacco mosaic virus strain U1 (TMV) infected Nicotiana glutinosa leaves assessed as protective effect by decrease in local lesion number at 20 uM treated 6 hr prior to viral inoculation measured at 3-4 days after viral challenge; format: functional
Outline: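 N. glutinosa plants pretreated with compound solutions (DMSO diluted in distilled water) or DMSO solution for 6 h, then inoculated with TMV and kept in an insect-free greenhouse 3-4 days until local lesions were visible; inhibition rate calculated from local lesion counts.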

Tobacco mosaic virus [7] = test: In vivo antiviral activity against Tobacco mosaic virus strain U1 (TMV) infected left side of Nicotiana glutinosa leaves assessed as decrease in local lesion numbers at 5 uM co-incubated with virus for 30 min before inoculation onto leaves measured at 3-4 days after viral challenge by half-leaf method; format: functional; outline: as §2
Tobacco mosaic virus [8] = test: In vivo antiviral activity against Tobacco mosaic virus strain U1 (TMV) infected left side of Nicotiana glutinosa leaves assessed as decrease in local lesion numbers at 10 uM co-incubated with virus for 30 min before inoculation onto leaves measured at 3-4 days after viral challenge by half-leaf method; format: functional; outline: as §2
Tobacco mosaic virus [9] = test: Ratio of ningnamycin IC50 to compound IC50 for Tobacco mosaic virus strain U1 (TMV) infected left side of Nicotiana glutinosa leaves by half-leaf method; format: functional
Outline: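 Ratio of IC50 values from the half-leaf N. glutinosa lesion assay, with ningnanmycin as the reference compound. Virus (32 μg/mL) was premixed with compound for 30 min before inoculation, and lesions were counted after 3-4 days.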

Tobacco mosaic virus [10] = test: Antiviral activity against Tobacco mosaic virus strain U1 (TMV) infected Nicotiana tabacum cv. K326 leaves assessed as decrease in Tobacco mosaic virus coat protein level at 25 degC treated at 6 hr after viral inoculation measured after 48 hr by leaf disk method/western blot analysis; format: functional, organism-based; outline: as §1

Row | SMILES | inhibition (Tobacco mosaic virus [1]) | IC50 (Tobacco mosaic virus [2]) | inhibition in vivo at 20 µM (Tobacco mosaic virus [3]) | inhibition in vivo at 1.25 µM (Tobacco mosaic virus [4]) | inhibition in vivo at 2.5 µM (Tobacco mosaic virus [5]) | inhibition at 20 µM (Tobacco mosaic virus [6]) | inhibition in vivo at 5 µM (Tobacco mosaic virus [7]) | inhibition in vivo at 10 µM (Tobacco mosaic virus [8]) | Ratio IC50 (Tobacco mosaic virus [9]) | inhibition (Tobacco mosaic virus [10])
1 | COC1=C[C@@H](C)[C@@H]2C[C@H]3OC(=O)C[C@H]4[C@@H](C)[C@H](OC)[C@@H](O)[C@H]([C@@]2(C)C1=O)[C@@]34C | inactive | – | – | – | – | – | – | – | – | –
2 | COC(=O)[C@@]12OC[C@]34[C@H]([C@@H](O)[C@@H]1O)[C@@]1(C)CC(=O)C(O)=C(C)[C@@H]1C[C@H]3OC(=O)[C@H](OC(C)=O)[C@@H]24 [BRUCEINE B] | Active | 3.47 µM | 88.9% | 20.5% | 40.6% | 86.3% | 65.2% | 81.5% | – | –
3 | CC1=CC(=O)[C@@H](O)[C@]2(C)[C@H]3[C@@H](O)[C@H](O)[C@]4(C)OC[C@@]35[C@@H](C[C@@H]12)OC(=O)[C@H](O)[C@]54O [BRUCEINE D] | Active | 5.29 µM | 78.6% | 21.4% | 29.1% | 72.2% | 47.9% | 66.7% | – | –
4 | CC1=C[C@H](O)[C@@H](O)[C@]2(C)[C@H]3[C@@H](O)[C@H](O)[C@@]4(C)OC[C@@]35[C@@H](C[C@@H]12)OC(=O)[C@H](O)[C@]54O [BRUCEINE E] | Active | – | 28.7% | – | – | – | – | – | – | –
5 | COC(=O)[C@@]12OC[C@]34[C@H]([C@@H](O)[C@@H]1O)[C@@]1(C)C=C(O[C@@H]5O[C@H](CO)[C@@H](O)[C@H](O)[C@H]5O)C(=O)[C@@H](C)[C@@H]1C[C@H]3OC(=O)[C@H](OC(=O)C=C(C)C)[C@@H]24 [BRUCEOSIDE A] | Active | – | 24.1% | – | – | – | – | – | – | –
6 | COC(=O)[C@]12OC[C@]34[C@H]([C@@H](O)[C@@H]1O)[C@@]1(C)CC(=O)C(O)=C(C)[C@@H]1C[C@H]3OC(=O)[C@H](OC(=O)C=C(C)C)[C@@H]24 [BRUSATOL] | Active | 3.42 µM | 88.9% | 20% | 48.8% | 77.5% | 64.7% | 71.5% | 34 | Dose-dependent effect
7 | COC(=O)[C@]12OC[C@]34[C@H]([C@@H](O)[C@@H]1O)[C@@]1(C)CC(=O)C(O[C@@H]5O[C@H](CO)[C@@H](O)[C@H](O)[C@H]5O)=C(C)[C@@H]1C[C@H]3OC(=O)[C@H](OC(=O)C=C(C)C)[C@@H]24 [Bruceoside-B] | Active | 4.64 µM | 78.4% | 21.4% | 31.7% | 90.2% | 53.8% | 66.7% | – | –
8 | COC(=O)[C@]12OC[C@@]34[C@@H](CC5=C(C)C(=O)C(O)=C[C@]5(C)[C@H]3[C@@H](O)[C@@H]1O)OC(=O)[C@H](OC(C)=O)[C@@H]24 [DEDYDROBRUCEINE B] | Active | – | 59.1% | – | – | – | – | – | – | –
9 | COC(=O)[C@]12OC[C@]34[C@H]([C@@H](O)[C@@H]1O)[C@@]1(C)CC(=O)[C@H](O)[C@@H](C)[C@@H]1C[C@H]3OC(=O)[C@H](OC(=O)/C=C(\C)C(C)(C)OC(C)=O)[C@@H]24 [JAVANICOLIDE F] | – | – | 52.1% | – | – | – | – | – | – | –
10 | COC(=O)[C@]12OC[C@]34[C@H]([C@@H](O)[C@@H]1O)[C@@]1(C)CC(=O)[C@H](O)[C@@H](C)[C@@H]1C[C@H]3OC(=O)[C@H](OC(=O)C=C(C)C)[C@@H]24 [JAVANICOLIDES E] | – | – | 52% | – | – | – | – | – | – | –
11 | CNCC(=O)N[C@@H](CO)C(=O)N[C@H]1[C@H](O)[C@@H](O)[C@H](n2ccc(N)nc2=O)O[C@@H]1C(N)=O [NINGNANMYCIN] | – | – | 25.3% | 28% | 37.9% | – | 46.6% | 67.5% | – | –
12 | CC1=C[C@H](O[C@@H]2O[C@H](CO)[C@@H](O)[C@H](O)[C@H]2O)[C@@H](O)[C@]2(C)[C@H]3[C@@H](O)[C@H](O)[C@]4(C)OC[C@@]35[C@@H](C[C@@H]12)OC(=O)[C@H](O)[C@]54O [YADANZIGAN] | Active | – | 30.6% | – | – | – | – | – | – | –
13 | CC1=CC(=O)[C@@H](O)[C@]2(C)[C@H]3[C@@H](O)[C@H](O)[C@]4(CO)OC[C@@]35[C@@H](C[C@@H]12)OC(=O)[C@H](O)[C@]54O [YADANZIOLIDE A] | Active | 5.5 µM | 75% | 22.4% | 39.2% | – | 46.1% | 58.7% | – | –
14 | COC(=O)[C@]12OC[C@]34[C@H]([C@@H](O)[C@@H]1O)[C@@]1(C)[C@H](O)[C@@H](O)C=C(C)[C@@H]1C[C@H]3OC(=O)[C@H](OC(C)=O)[C@@H]24 [YADANZIOSIDE D] | Active | 5.66 µM | 70.8% | 21.4% | 38.5% | – | 48.4% | 59.2% | – | –
15 | COC(=O)[C@]12OC[C@]34[C@H]([C@@H](O)[C@@H]1O)[C@@]1(C)C=C(O[C@@H]5O[C@H](CO)[C@@H](O)[C@H](O)[C@H]5O)C(=O)[C@@H](C)[C@@H]1C[C@H]3OC(=O)[C@H](OC(C)=O)[C@@H]24 [YADANZIOSIDE F] | Active | – | 31.1% | – | – | – | – | – | – | –
16 | COC(=O)[C@]12OC[C@]34[C@H]([C@@H](O)[C@@H]1O)[C@@]1(C)CC(=O)C(O[C@@H]5O[C@H](CO)[C@@H](O)[C@H](O)[C@H]5O)=C(C)[C@@H]1C[C@H]3OC(=O)[C@H](OC(C)=O)[C@@H]24 [YADANZIOSIDE I] | Active | 4.22 µM | 81.5% | 26.1% | 35.4% | – | 54.9% | 67.9% | – | –
17 | COC(=O)[C@]12OC[C@]34[C@H]([C@@H](O)[C@@H]1O)[C@@]1(C)C=C(O[C@@H]5O[C@H](CO)[C@@H](O)[C@H](O)[C@H]5O)C(=O)[C@@H](C)[C@@H]1C[C@H]3OC(=O)[C@H](OC(=O)/C=C(\C)C(C)(C)OC(C)=O)[C@@H]24 [Yadanzioside G] | Active | – | 33.7% | – | – | – | – | – | – | –
18 | COC(=O)[C@]12OC[C@]34[C@H]([C@@H](O)[C@@H]1O)[C@@]1(C)CC(=O)C(O[C@@H]5O[C@H](CO)[C@@H](O)[C@H](O)[C@H]5O)=C(C)[C@@H]1C[C@H]3OC(=O)[C@H](OC(=O)/C=C(\C)C(C)(C)O)[C@@H]24 [Yadanzioside L] | Active | 4.86 µM | 73.8% | 20% | 35% | 54.4% | 53.3% | 64.3% | – | –
